# Screening data from PubChem BioAssay.
# PLAP activator: PLAP enzyme activators, biochemical, luminescence, HTS | hit rate 1.2% among 96,000 | activation fold at 20 µM | purified PLAP enzyme, luminescent substrate read-out; stronger effect = higher value; in the data active means activation fold above about 2
# LYP inh 2: PTPN22 phosphatase inhibitors, primary screen, biochemical, DiFMUP fluorescence, 2 µM; inhibition, % at 2 µM; hit rate 0.21% among 96,000; recombinant LYP catalytic domain;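 active means inhibition at 2 µM at or above a set limit, the screen mean plus 3 SD, cut at about 24% in these data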;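 further: 0% = DMSO with enzyme and 100% = enzyme fully blocked by orthovanadate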
# Plk1 PBD FP: Plk1 polo box domain binding inhibitors, primary screen, biochemical, fluorescence polarization; Serine/threonine-protein kinase PLK1 (Homo sapiens), P53350; Plk1 PBD phosphopeptide binding; inhibition, %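 (tested at about 20 µM)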; hit rate 0.13% among 97,000; AID 693, 2007; in the data active means inhibition above about 34%, passing the limit was not always enough
# PTPN22 act: LYP phosphatase activators, primary screen, biochemical, DiFMUP fluorescence, 2 µM | Tyrosine-protein phosphatase non-receptor type 22 (Homo sapiens), Q9Y2R2 | recombinant LYP; 0 = plate median, 100 = signal doubled | activation, % at 2 µM | hit rate 0.11% among 96,000 | AID 697, 2007;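 active means activation at 2 µM above a set limit, the mean plus 5 SD, cut at about 37% in these data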
# PLK1 inh: human PLK1 kinase inhibitors, primary screen, biochemical, TR-FRET. recombinant PLK1 kinase, TR-FRET peptide phosphorylation. inhibition, % at 10 µM. hit rate 0.53% among 97,000. AID 619, 2007;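 active means inhibition of 50% or more in the single-concentration screen; inactive means inhibition below 50%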;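 further: 0% = DMSO max control and 100% = H-89 dihydrochloride min control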
# HIV Rev-RRE inh: HIV-1 Rev-RRE binding inhibitors, primary screen, biochemical, FRET, protein-RNA interaction; inhibition, % at 8 µM; hit rate 0.79% among 97,000; Rev peptide-RRE RNA binding; P05866;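 active means inhibition above the screen-wide mean plus 3 SD, cut at about 35% in these data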;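 further: 0% = median DMSO wells and 100% = median Neomycin B control wells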
# Target sequence (P05866 whole entry, looked up): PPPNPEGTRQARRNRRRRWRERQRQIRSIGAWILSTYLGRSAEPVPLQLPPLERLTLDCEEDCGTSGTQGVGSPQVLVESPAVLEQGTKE
#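 Test system: labelled RRE RNA duplex and labelled Rev peptide. Times: 5 min compound–RNA preincubation, then 15 min with peptide, 25 °C. Doses: single-dose 8 µM. Measured by: FRET, excitation 480 nm, emission 540 nm donor and 671 nm acceptor. Measure: % inhibition of FRET ratio versus controls.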
# * marks the source's active call; other numbers are inactive results; . = no result given; [ ] = remark or other dose. Shown are actives, neighbours in structure and some others; about 2.7% of the full set was active somewhere.
SMILES,PLAP activator,LYP inh 2,Plk1 PBD FP,PTPN22 act,PLK1 inh,HIV Rev-RRE inh
Cc1sc2nc(SCC(=O)NCc3cccs3)[nH]c(=O)c2c1C,0.9,-4.8,25.1,2.9,51.6*,-0.7
Cc1csc(NC(=O)CNS(=O)(=O)c2cccs2)n1,2*,-5.1,12.0,3.2,-0.1,3.0
CC(NC(=O)C1CC=CCC1C(=O)O)C1CC2CCC1C2 (stereo not given),1,-7.0,-22.4,4.7,-7.3,3.3
COc1ccc(Nc2ccccc2)c(C)c1,0.9,-4.9,-12.1,-0.3,-6.1,-0.8
CN(CC(=O)Nc1ccc(Cl)cc1)CC(=O)Nc1cc(Cl)ccc1C#N,2.5*,.,.,.,.,.
C=CCNC(=S)NNC(=O)c1ccccc1,1.7,0.8,-1.5,4.6,-16.2,3.7
COc1ccc(C(=O)Nc2nc(N3C(=O)c4ccccc4C3=O)n(-c3ccccc3)n2)cc1,2.2*,19.7,-1.5,-18.8,1.4,6.0
CCSc1nnc(Nc2ccccc2)s1,1,-7.0,-11.7,6.8,-20.1,1.5
Cc1n[nH]c(C)c1CCc1nc2c3ccccc3nc(SCC(=O)Nc3ccccc3F)n2n1,2.2*,-6.0,8.3,3.3,-5.1,7.0
CC(=O)Nc1nc(N2C(=O)c3ccccc3C2=O)n(-c2ccccc2)n1,1.5,5.3,-18.9,-1.7,-6.6,7.5
Nn1c(SCc2nc3ccccc3[nH]2)nnc1-c1cccnc1,2*,.,.,.,.,.
CCc1ccc(C2C(C#N)=C(N)SC(N)=C2C#N)cc1,1.3,-6.5,-6.1,5.8,-13.5,41.2*
O=c1[nH]c(-c2ccccn2)nc2ccccc12,2.4*,-2.5,-16.9,0.2,-18.3,6.1
CCN=c1scc(C)n1/N=C/c1ccc(O)c(O)c1O,1.2,21.2,-8.8,-17.3,54.6*,4.3
CC1Cc2nc(SCC(=O)Nc3ccc(F)cc3F)n(C)c(=O)c2S1 (stereo not given),1,0.5,-1.3,1.9,-9.9,2.8
CCn1cc(C(=O)N2CCOCC2)c(=O)c2cc(S(=O)(=O)N(C)C)ccc21,1,.,24.5,.,69.2*,10.8
Cc1ccc(S(=O)(=O)N2CCN(CC(=O)NC3CCCc4ccccc43)CC2)cc1C (stereo not given),2.1*,-7.5,-3.2,6.0,-9.9,1.8
Cc1cc(C)n(-c2nc(SCCN(C)C)c3c4c(sc3n2)CCCC4)n1,1.3,-3.2,5.1,6.7,-5.5,7.8
COc1ccc(C(NC(C)=O)c2ccc3cccnc3c2O)c(OC)c1 (stereo not given),2.4*,.,.,.,.,.
Nc1ncnc2nc(SCC(=O)N3CCN(c4ccccc4)CC3)[nH]c12,1.9,2.5,1.5,1.2,7.6,10.2
CCOC(=O)C1CCN(C(=O)COc2ccc(N(C)S(=O)(=O)c3cccs3)cc2)CC1,1.6,4.6,46.2,-7.2,-13.2,5.5
CCCC(=O)Nc1ccc2c(c1)nc(CCNC(=O)c1ccccc1)n2C,0.8,26.7*,1.3,-25.5,-6.8,2.3
O=C(Cn1nc(C(F)F)cc1C(F)F)NNC(=S)Nc1ccc(Cl)cc1,2*,-1.9,-23.9,2.5,-3.2,2.5
Cc1ccc(/C=C2\SC(=S)N(Cc3ccccc3)C2=O)o1,1.1,10.5,15.3,-6.1,-19.0,5.4
c1ccc(CCCNc2ncnc3nc[nH]c23)cc1,1.9,.,.,.,.,.
Cn1cnnc1SCC(=O)Nc1ccc2nc(SCc3ccccc3F)sc2c1,2*,-4.1,-15.2,6.7,-12.9,7.2
CCOc1cc(/C=N\NC(=O)c2ccc(C)nc2)cc([N+](=O)[O-])c1O,0.8,7.3,-3.2,-3.0,-19.7,6.0
O=c1cc(CSc2nnc(Nc3ccccc3)s2)nc2sccn12,0.9,4.9,-0.4,-3.2,-9.7,17.8
COc1ccc(-n2c(COc3ccc4ccccc4c3)nnc2SCC(=O)NCc2ccco2)cc1,2*,7.3,-1.6,-8.0,6.0,-5.4
